Screening data: PubChem BioAssay, The Scripps Research Institute Molecular Screening Center
Sampled rows, rich in hits. Any-hit rate of the full collection: about 3.3%.
PRMT1 inh = PRMT1 (human) inhibition, primary screen; Q99873; recombinant PRMT1, activity-based probe fluorescence polarization; inhibition, % at 2.79 µM; 370,000 compounds, 1.3% hits; AID 652257;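 active = inhibition above about 21% made by adding two undisclosed values, limit read from the data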
rCAG RNA binder = molecules binding r(CAG) RNA repeats. inhibition, % at 3 µM. r(CAG) RNA repeat, TO-PRO-1 dye displacement fluorescence. 370,000 compounds, 1.3% hits;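 active = inhibition above the plate cutoff, the mean of all test compounds on that plate plus 3 SD, cut at about 35% in these data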;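 note: 0% = DMSO alone and 100% = 100 µM mitoxantrone as full dye displacement; higher means more dye released from RNA so lower well fluorescence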
mABHD4 FP = inhibitors of mouse ABHD4. AID 720543. inhibition, % at 8.92 µM. purified mABHD4, FP-Rh probe fluorescence polarization. Q8VD66. 370,000 compounds, 0.54% hits;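 active = inhibition exceeding the mean over every tested compound plus 3 SD, cut at about 30% in these data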;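 note: 0% = plate median of compound wells and 100% = S159A mutant with DMSO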
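system = mouse ABHD4 enzyme, wild type | medium = HEPES pH 7.0, NaCl, Pluronic buffer | also added = FP-Rh probe | incubation = Enzyme–compound pre-incubation 45 min, then probe 60 min, both 25 °C | technique = fluorescence polarization, excitation 525 nm, emission 598 nm, BODIPY TMR filters | controls = S159A mutant high control, sample median low control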
HTRA1 inh = blocks human HTRA1 serine peptidase; Q92743; recombinant HTRA1, FP-rhodamine activity-based probe, fluorescence polarization; inhibition, % at 5.96 µM; 340,000 compounds, 0.5% hits; in the data active = inhibition above about 36%;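 note: 0% = enzyme with DMSO and 100% = wells lacking enzyme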
SIAE inh = blocks human sialic acid acetylesterase; SIAE FP-Rh probe binding, fluorescence polarization; inhibition, % at 9.66 µM; 370,000 compounds, 0.69% hits;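 active = inhibition above a cutoff: mean of compounds within the control limits plus 3 SD of those, cut at about 17% in these data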;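 note: 0% = plate median of compound wells and 100% = probe without SIAE protein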
Target sequence (Q9HAT2 whole entry, looked up): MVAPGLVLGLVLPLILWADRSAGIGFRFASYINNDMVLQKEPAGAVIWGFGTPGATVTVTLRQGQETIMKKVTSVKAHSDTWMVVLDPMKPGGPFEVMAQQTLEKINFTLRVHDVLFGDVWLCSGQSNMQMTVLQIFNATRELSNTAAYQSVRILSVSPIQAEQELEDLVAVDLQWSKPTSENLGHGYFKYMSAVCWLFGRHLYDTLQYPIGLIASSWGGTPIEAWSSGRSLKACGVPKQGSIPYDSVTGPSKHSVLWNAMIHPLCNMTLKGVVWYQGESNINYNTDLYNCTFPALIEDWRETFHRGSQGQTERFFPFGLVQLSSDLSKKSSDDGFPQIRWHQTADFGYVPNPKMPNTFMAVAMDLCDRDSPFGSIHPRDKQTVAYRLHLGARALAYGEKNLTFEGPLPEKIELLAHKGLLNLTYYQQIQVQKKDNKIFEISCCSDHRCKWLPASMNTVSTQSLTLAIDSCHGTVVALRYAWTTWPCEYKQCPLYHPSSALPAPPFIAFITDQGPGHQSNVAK
rCAG binder conf = r(CAG) RNA repeat binding, confirmation | shares compounds with rCAG RNA binder | TO-PRO-1 dye displacement fluorescence | inhibition, % at 3 µM | 4,300 compounds, 70% hits;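 active = inhibition above a per-plate cutoff, the mean inhibition of sample wells plus 3 SD, cut at about 35% in these data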;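 note: loss of TO-PRO-1 fluorescence as compound displaces dye from 1x1 AA loop RNA; 0% = DMSO only wells and 100% = 100 µM mitoxantrone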
DNA CAG counter = disrupts DNA CAG TO-PRO-1 complex, flagging rCAG hits | shares compounds with rCAG RNA binder | inhibition, % at 3 µM | d(CAG) DNA oligo TO-PRO-1 dye displacement, fluorescence | 4,300 compounds, 94% hits;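 active = inhibition above its plate's cutoff, the mean test-well inhibition plus 3 SD, cut at about 4.8% in these data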;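 note: 0% = DNA dye mix with DMSO and 100% = 100 µM mitoxantrone; hits displace the dye from DNA and so lower well fluorescence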
An asterisk follows results filed as active.

Screening Cc1ccc(S(=O)(=O)CCC#N)cc1 returned PRMT1 inh 6, rCAG RNA binder -1, mABHD4 FP 7, HTRA1 inh 5 and SIAE inh -2.
For C[C@@H]1CCN(C2CC2)S(=O)(=O)c2c(cccc2N2CCC[C@@H]2C)O1 the results were PRMT1 inh 7, rCAG RNA binder 5, mABHD4 FP 2 and SIAE inh -7.
`CC(C)CN(C(=O)CN(C)CC(=O)Nc1ccc(Cl)c(C(F)(F)F)c1)c1c(N)n(CC(C)C)c(=O)[nH]c1=O` gave PRMT1 inh -6, rCAG RNA binder -1, mABHD4 FP 1, HTRA1 inh -3 and SIAE inh 1.
`O=C(Nc1ccc(F)cc1)Nc1nnc(COc2ccccc2F)s1` gave PRMT1 inh -1, rCAG RNA binder 63*, mABHD4 FP -31, HTRA1 inh -30, SIAE inh -45, rCAG binder conf 38* and DNA CAG counter 27*.
Cc1nn(-c2ccccc2)c2c1C(c1cccs1)C(C#N)=C(N)O2 (stereo unspecified) was read as HTRA1 inh 9.
Cc1ccccc1N(C)C(=O)C1CCCN1S(=O)(=O)c1cccc2cccnc12 (stereo unspecified) was read as PRMT1 inh 2, rCAG RNA binder 2, mABHD4 FP 2 and SIAE inh -1.
Screening CCCCNC(=O)CNC(=S)N(CCCN1CCOCC1)Cc1cccs1 returned PRMT1 inh -2, rCAG RNA binder -8, mABHD4 FP 5, HTRA1 inh 2 and SIAE inh 4.
Screening CCn1c(SCC(=O)Nc2ccc(S(=O)(=O)Nc3cc(C)nc(C)n3)cc2)nc2sc(C)c(C)c2c1=O returned PRMT1 inh -2, rCAG RNA binder 53*, mABHD4 FP 0, SIAE inh -3, rCAG binder conf 34 and DNA CAG counter 11*.
Cc1ccc(S(=O)(=O)NC(=O)COc2cc(C)ccc2C(C)C)cc1 was read as PRMT1 inh 0, rCAG RNA binder 36*, mABHD4 FP 3, HTRA1 inh -7, SIAE inh 6, rCAG binder conf 18 and DNA CAG counter 3.
CCCCNC(=O)/C=C/c1ccc(S(=O)(=O)Nc2ccc(OC)cc2)cc1 was read as PRMT1 inh -2, rCAG RNA binder 1, mABHD4 FP -11, HTRA1 inh -8 and SIAE inh 3.
O=C(CN(c1cccc(Br)c1)S(=O)(=O)c1ccccc1)N/N=C/c1cc([N+](=O)[O-])ccc1O was read as PRMT1 inh -2, rCAG RNA binder 77*, mABHD4 FP 4, SIAE inh 15, rCAG binder conf 89* and DNA CAG counter 62*.
For COc1cc(C(=S)N2CCN(c3cccc(Cl)c3)CC2)ccc1O the results were PRMT1 inh 1, rCAG RNA binder 0, mABHD4 FP -8, HTRA1 inh -21 and SIAE inh 15.
`Cc1cc(C)cc(CC(=O)N2CCC2(C)C(=O)NS(=O)(=O)c2ccc(C(C)(C)C)cc2)c1` (stereo unspecified) gave PRMT1 inh 4, rCAG RNA binder 58*, mABHD4 FP 14, SIAE inh 2, rCAG binder conf 50* and DNA CAG counter 15*.
`CC(C)C[C@@H]1COc2cc(Br)ccc2S(=O)(=O)N1Cc1cn(CC2CCCCC2)nn1` gave PRMT1 inh -2, rCAG RNA binder 0, mABHD4 FP 0 and SIAE inh -3.
For O=S(=O)(Nc1ccc(Cl)cc1NS(=O)(=O)c1ccccc1)c1ccccc1 the results were PRMT1 inh 2, rCAG RNA binder 81*, mABHD4 FP 12, HTRA1 inh 1, SIAE inh 0, rCAG binder conf 73* and DNA CAG counter 38*.
For Cc1cc(-n2c(C)cc(C(=O)CSc3[nH]c(=O)cc(C(F)(F)F)c3C#N)c2C)no1 the results were PRMT1 inh 5, rCAG RNA binder 42*, mABHD4 FP 2, HTRA1 inh -11, SIAE inh -4, rCAG binder conf 38* and DNA CAG counter 9.1*.
For Cc1cc(=O)[nH]c(SCC(=O)Nc2nc(-c3ccccc3)cs2)n1 the results were PRMT1 inh -3, rCAG RNA binder 36*, mABHD4 FP -5, HTRA1 inh -23, SIAE inh -5, rCAG binder conf 33 and DNA CAG counter 9.5*.
COC(=O)N/N=C/c1cn(Cc2ccccc2F)c2ccccc12 was read as PRMT1 inh 2, rCAG RNA binder -2, mABHD4 FP 4, HTRA1 inh -3 and SIAE inh 6.
`O=C1C2C3C=CC(C3)C2S(=O)(=O)C2C3C=CC(C3)C12` (stereo unspecified) gave PRMT1 inh 0, rCAG RNA binder 3, mABHD4 FP 1, HTRA1 inh 2 and SIAE inh 1.
`Cc1c(Cc2ccccc2)c(=O)oc2cc(OCc3nn[nH]n3)ccc12` gave PRMT1 inh 0, rCAG RNA binder 38*, mABHD4 FP -9, HTRA1 inh -15, SIAE inh -6, rCAG binder conf 36* and DNA CAG counter 9.1*.
CCN(C(=O)CSc1nnc(-c2c[nH]c3ccccc23)n1C1CC1)C1CCS(=O)(=O)C1 (stereo unspecified) was read as PRMT1 inh 2, rCAG RNA binder -3, mABHD4 FP 1, HTRA1 inh 0 and SIAE inh 4.
`O=C(CSc1nnc(-c2ccccc2)n1-c1ccc(Cl)cc1)Nc1ccc2cn[nH]c2c1` gave PRMT1 inh -2, rCAG RNA binder 4, mABHD4 FP 3 and SIAE inh 2.
C(=NN=C1c2ccccc2-c2ccccc21)c1c[nH]c2ccccc12 was read as PRMT1 inh 3, rCAG RNA binder 35*, mABHD4 FP -22, HTRA1 inh -5, SIAE inh -30, rCAG binder conf 39* and DNA CAG counter 20*.
CCCn1c(N)c(N2CCCCC2)c(=O)n(CC(=O)Nc2ccc(OC(F)(F)F)cc2)c1=O was read as PRMT1 inh 5, rCAG RNA binder 37*, mABHD4 FP -24, HTRA1 inh -1, SIAE inh -3, rCAG binder conf 2 and DNA CAG counter 0.
For Cc1ccc2nc(Cl)c(/C=N/Nc3ccc(C(=O)O)cc3)cc2c1 the results were PRMT1 inh 3, rCAG RNA binder 41*, mABHD4 FP 21, HTRA1 inh -15, SIAE inh -39, rCAG binder conf 23 and DNA CAG counter 5.3*.
`COc1cccc(/C=C(/C#N)c2ccc(Cl)cc2)c1OCc1cccc(C(=O)O)c1` gave PRMT1 inh 3, rCAG RNA binder 42*, mABHD4 FP -5, HTRA1 inh -39, SIAE inh -6, rCAG binder conf 69* and DNA CAG counter 29*.
